Legend:
[1] = system: Mus musculus; test: Toxicity in CD1 mouse assessed convulsant activity at 4 to 25 umol/kg, iv after 20 mins; assay type: organism-based; conditions: in vivo
Summary of the method: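 CD1 mice were watched for convulsions during the acetic acid writhing experiment, at the intravenous doses used there (4 to 25) and 20 min after dosing.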

[2] = system: Rattus norvegicus; test: Antihyperalgesic activity against carrageenan-induced inflammatory hyperalgesia in iv dosed Sprague-Dawley rat after 30 mins; assay type: functional
Summary of the method: (§1)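 Sprague-Dawley rats with carrageenan-induced inflammatory hyperalgesia received the compound intravenously across a dose range of 3 to 30. Antinociceptive reversal was measured 30 min after dosing.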

[3] = system: Mus musculus; test: Toxicity in CD1 mouse assessed hyperactivity at above 30 umol/kg, iv after 20 mins; assay type: organism-based; conditions: in vivo
[4] = Bioavailability in rat; assay type: ADME, organism-based; conditions: in vivo
[5] = system: Rattus norvegicus; test: Toxicity in Sprague-Dawley rat assessed hyperactivity at above 30 umol/kg, iv after 30 mins; assay type: organism-based; conditions: in vivo, 0.5 h
[6] = Half life in rat; assay type: ADME, organism-based; conditions: in vivo
[7] = system: Rattus norvegicus; test: Antihyperalgesic activity against carrageenan-induced inflammatory hyperalgesia in Sprague-Dawley rat at 30 umol/kg, iv after 30 mins; assay type: functional; summary of the method: as §1
[8] = system: Rattus norvegicus; test: Toxicity in Sprague-Dawley rat assessed convulsant activity at 3 to 30 umol/kg, iv after 30 mins; assay type: organism-based; conditions: in vivo, 0.5 h
Summary of the method: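 Sprague-Dawley rats were watched for convulsions during the carrageenan hyperalgesia experiment, at the intravenous doses used there (3 to 30) and 30 min after dosing.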

[9] = system: Mus musculus; test: Antinociceptive activity against acetic acid-induced writhing response in iv dosed CD1 mouse after 20 mins; assay type: functional
Summary of the method: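 CD1 mice received the compound intravenously at doses of 4 to 25 before the acetic acid-induced abdominal constriction (writhing) test. Writhing inhibition was scored 20 min after dosing and ED₅₀ was taken from the dose-response. A separate arm was pretreated with the delta-selective antagonist naltrindole.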

Structure (SMILES) | Activity [1] | Activity [2] | ED50 ([2]; Rattus norvegicus, Sprague-Dawley, iv, 0.5 h) | Activity [3] | bioavailability [4] | Activity [5] | half-life [6] | Activity [7] | Activity [8] | Activity [9]
CCN(CC)C(=O)c1ccc(N(c2cccc(O)c2)C2CCN(CCc3ccccc3)CC2)cc1 | Non-toxic | Dose-dependent effect | 17.5 µmol/kg | Non-toxic | 25% | Non-toxic | 48 min | 60% | Non-toxic | –
CN1CC[C@]23c4c5ccc(O)c4O[C@H]2[C@@H](O)C=C[C@H]3[C@H]1C5 [MORPHINE] | – | 3.1 µmol/kg | – | – | – | – | – | – | – | 1.5 µmol/kg

Source: ChEMBL document CHEMBL1156083, “N,N-Diethyl-4-[(3-hydroxyphenyl)(piperidin-4-yl)amino] benzamide derivatives: the development of diaryl amino piperidines as potent delta opioid receptor agonists with in vivo anti-nociceptive activity in rodent models” (Bioorg Med Chem Lett, 2009)
